Assay results as given in ChEMBL document CHEMBL1156684, “Non-nucleoside HIV-1 reverse transcriptase inhibitors. Part 11: structural modulations of diaryltriazines with potent anti-HIV activity” (Eur J Med Chem, 2008).

Legend:
[1] = Cytotoxicity against human MT4 cells after 4 days by MTT assay; format: cell-based
Procedure, shortened: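 Uninfected MT-4 cells exposed to graded compound concentrations (DMSO stocks at 50 mM or higher) for 4 days at 37 °C. Viability read by MTT. CC₅₀ is the concentration reducing MT-4 cell viability by 50%.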

[2] = Selectivity index, ratio of CC50 for human MT4 cells to IC50 for HIV1 3B; format: functional
Procedure, shortened: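 Ratio CC₅₀/IC₅₀. CC₅₀ is from MTT viability of MT-4 cells and IC₅₀ from MTT protection of HIV-infected MT-4 cells (MOI 0.02), both after 4 days at 37 °C.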

[3] = tested on: Human immunodeficiency virus 2; assay: Antiviral activity against HIV2 ROD in human MT4 cells assessed as inhibition of viral replication by MTT assay; format: functional, organism-based; settings: Human immunodeficiency virus 2, ROD
Procedure, shortened: (§1)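 MT-4 cells at 1 × 10⁵ cells/ml infected with HIV at multiplicity of infection 0.02 (virus stocks titrated in MT-4 cells as CCID₅₀), then plated immediately with serial compound dilutions (DMSO stocks at 50 mM or higher). Viable cells counted by MTT after 4 days at 37 °C. IC₅₀ is the concentration protecting 50% of cells from viral cytopathogenicity.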

[4] = tested on: Human immunodeficiency virus 1; assay: Antiviral activity against HIV 3B in human MT4 cells assessed as inhibition of viral replication by MTT assay; format: functional, organism-based; settings: Human immunodeficiency virus 1, 3B; procedure, shortened: as §1

SMILES: Cc1ccnc2c1NC(=O)c1cccnc1N2C1CC1 [NEVIRAPINE]
- CC50 at 96 h [1]: > 200 µM
- Ratio CC50/IC50 [2]: >800

SMILES: N#Cc1ccc(Nc2nc(N)nc(Oc3ccc(Cl)c4ccccc34)n2)cc1
- IC50 [3]: ≥ 12.6 µM
- IC50 [4]: 0.062 µM
- CC50 at 96 h [1]: 237 µM
- Ratio CC50/IC50 [2]: 3775

SMILES: CNc1nc(Nc2ccc(C#N)cc2)nc(Oc2ccc3ccccc3c2Cl)n1
- IC50 [3]: > 171 µM
- IC50 [4]: 0.0118 µM
- CC50 at 96 h [1]: 171 µM
- Ratio CC50/IC50 [2]: 14412

SMILES: CCCNc1nc(Nc2ccc(C#N)cc2)nc(Oc2ccc(Cl)c3ccccc23)n1
- IC50 [3]: 45.6 µM
- IC50 [4]: 1.63 µM
- CC50 at 96 h [1]: 182 µM
- Ratio CC50/IC50 [2]: 111

SMILES: N#Cc1ccc(Nc2nc(N)nc(Oc3ccc4ccccc4c3Br)n2)cc1
- IC50 [3]: 20.2 µM
- IC50 [4]: 0.0094 µM
- CC50 at 96 h [1]: 133 µM
- Ratio CC50/IC50 [2]: 14094

SMILES: CNc1nc(Nc2ccc(C#N)cc2)nc(Oc2ccc3cc(Br)ccc3c2Br)n1
- IC50 [3]: > 91.9 µM
- IC50 [4]: 0.0184 µM
- CC50 at 96 h [1]: 92.8 µM
- Ratio CC50/IC50 [2]: 5018

SMILES: CNc1nc(Nc2ccc(C#N)cc2)nc(Oc2ccc3ccccc3c2)n1
- IC50 [3]: > 251 µM
- IC50 [4]: 0.26 µM
- CC50 at 96 h [1]: 250 µM
- Ratio CC50/IC50 [2]: 968

SMILES: CC(C)Nc1nc(Nc2ccc(C#N)cc2)nc(Oc2ccc3ccccc3c2Br)n1
- IC50 [3]: > 41.5 µM
- IC50 [4]: 1.06 µM
- CC50 at 96 h [1]: 41.5 µM
- Ratio CC50/IC50 [2]: 39

SMILES: N#Cc1ccc(Nc2nc(N)nc(Oc3ccc4ccccc4c3Cl)n2)cc1
- IC50 [3]: ≥ 5.3 µM
- IC50 [4]: 0.0287 µM
- Ratio CC50/IC50 [2]: 2872

SMILES: CC(C)Nc1nc(Nc2ccc(C#N)cc2)nc(Oc2ccc3cc(Br)ccc3c2Br)n1
- IC50 [3]: 9.71 µM
- IC50 [4]: 0.693 µM
- CC50 at 96 h [1]: ≥ 209 µM
- Ratio CC50/IC50 [2]: >302

SMILES: CCCNc1nc(Nc2ccc(C#N)cc2)nc(Oc2ccc3ccccc3c2Br)n1
- IC50 [3]: ≥ 58.3 µM
- IC50 [4]: 0.203 µM
- CC50 at 96 h [1]: > 263 µM
- Ratio CC50/IC50 [2]: >1294

SMILES: CNc1nc(Nc2ccc(C#N)cc2)nc(Oc2ccc3cc(Br)ccc3c2)n1
- IC50 [3]: > 194 µM
- IC50 [4]: 0.284 µM
- CC50 at 96 h [1]: 194 µM
- Ratio CC50/IC50 [2]: 685

SMILES: CCCNc1nc(Nc2ccc(C#N)cc2)nc(Oc2cccc3ccccc23)n1
- IC50 [3]: > 73.2 µM
- IC50 [4]: 2.7 µM
- CC50 at 96 h [1]: 29.5 µM
- Ratio CC50/IC50 [2]: 11

SMILES: N#Cc1ccc(Nc2nc(N)nc(Oc3ccc4cc(Br)ccc4c3Br)n2)cc1
- IC50 [3]: 10.5 µM
- IC50 [4]: 0.0195 µM
- CC50 at 96 h [1]: 244 µM
- Ratio CC50/IC50 [2]: 12475

SMILES: N#Cc1ccc(Nc2nc(N)nc(Oc3ccc4cc(Br)ccc4c3)n2)cc1
- IC50 [3]: 19.7 µM
- IC50 [4]: 0.0808 µM
- CC50 at 96 h [1]: 243 µM
- Ratio CC50/IC50 [2]: 3019

SMILES: N#Cc1ccc(Nc2nc(N)nc(Oc3cccc4ccccc34)n2)cc1
- IC50 [3]: > 39.1 µM
- IC50 [4]: 0.107 µM
- CC50 at 96 h [1]: 39.1 µM
- Ratio CC50/IC50 [2]: 364

SMILES: CCNc1nc(Nc2ccc(C#N)cc2)nc(Oc2ccc3cc(Br)ccc3c2Br)n1
- IC50 [3]: > 74.5 µM
- IC50 [4]: 0.156 µM
- CC50 at 96 h [1]: 74.4 µM
- Ratio CC50/IC50 [2]: 477

SMILES: CCNc1nc(Nc2ccc(C#N)cc2)nc(Oc2ccc3ccccc3c2Cl)n1
- IC50 [3]: 16 µM
- IC50 [4]: 0.114 µM
- CC50 at 96 h [1]: 188 µM
- Ratio CC50/IC50 [2]: 1642

SMILES: CNc1nc(Nc2ccc(C#N)cc2)nc(Oc2ccc3ccccc3c2Br)n1
- IC50 [3]: ≥ 28.2 µM
- IC50 [4]: 0.0093 µM
- CC50 at 96 h [1]: 143 µM
- Ratio CC50/IC50 [2]: 15400

SMILES: CNc1nc(Nc2ccc(C#N)cc2)nc(Oc2cccc3ccccc23)n1
- IC50 [3]: > 30.3 µM
- IC50 [4]: 0.186 µM
- CC50 at 96 h [1]: 30.3 µM
- Ratio CC50/IC50 [2]: 163

SMILES: N#Cc1ccc(Nc2nc(N)nc(Oc3ccc4ccccc4c3)n2)cc1
- IC50 [3]: ≥ 11.5 µM
- IC50 [4]: 0.09 µM
- CC50 at 96 h [1]: 42.2 µM
- Ratio CC50/IC50 [2]: 471

SMILES: CCCNc1nc(Nc2ccc(C#N)cc2)nc(Oc2ccc3cc(Br)ccc3c2Br)n1
- IC50 [3]: 6.59 µM
- IC50 [4]: 0.256 µM
- CC50 at 96 h [1]: 134 µM
- Ratio CC50/IC50 [2]: 524

SMILES: CCCNc1nc(Nc2ccc(C#N)cc2)nc(Oc2ccc3ccccc3c2Cl)n1
- IC50 [3]: ≥ 43.6 µM
- IC50 [4]: 0.187 µM
- CC50 at 96 h [1]: > 290 µM
- Ratio CC50/IC50 [2]: >1547

SMILES: CNc1nc(Nc2ccc(C#N)cc2)nc(Oc2ccc(Cl)c3ccccc23)n1
- IC50 [3]: > 197 µM
- IC50 [4]: 0.093 µM
- CC50 at 96 h [1]: 197 µM
- Ratio CC50/IC50 [2]: 2111

SMILES: N#Cc1ccc(Nc2nc(N=[N+]=[N-])nc(Oc3ccc4ccccc4c3Cl)n2)cc1
- IC50 [3]: 6.17 µM
- IC50 [4]: 0.06 µM
- CC50 at 96 h [1]: 256 µM
- Ratio CC50/IC50 [2]: 4270

SMILES: O=c1[nH]cnc2c1ncn2[C@H]1CC[C@@H](CO)O1 [DIDANOSINE]
- CC50 at 96 h [1]: ≥ 529 µM
- Ratio CC50/IC50 [2]: >=98

SMILES: CCNc1nc(Nc2ccc(C#N)cc2)nc(Oc2ccc(Cl)c3ccccc23)n1
- IC50 [3]: > 208 µM
- IC50 [4]: 0.733 µM
- CC50 at 96 h [1]: 208 µM
- Ratio CC50/IC50 [2]: 285
